Assay outcomes from PubChem BioAssay.
Pf Dd2 growth: P. falciparum Dd2 growth inhibitors, primary screen, SYBR Green fluorescence, single dose replicates; 72 h; stronger effect = lower value; activity change, % at 10 µM; hit rate 2.3% among 94,000; AID 1159554, 2015; in the data active means activity change below about -80%
T cruzi growth-1: T. cruzi intracellular proliferation inhibitors, primary screen, cell-based, beta-gal Tulahuen parasites, NIH3T3 host, luminescence; T. cruzi beta-gal in NIH3T3, GalScreen luminescence, 90 h; inhibition, % at 8.34 µM; hit rate 5.9% among 77,000;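 active means mean inhibition above about 93%, with at least 55% of replicates each passing it, limit read from the data, passing the limit was not always enough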
GASC1 inh: inhibitors of GASC-1 (KDM4C) histone demethylase, primary screen, biochemical, single concentration HTS; GST-KDM4C 2-372, H3K9me3 peptide, LANCE TR-FRET; inhibition, % at 12.5 µM; hit rate 0.15% among 96,000;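 active means mean replicate inhibition above about 25%, with at least 55% of replicates also reaching it, limit read from the data, passing the limit was not always enough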
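Test system – GST-tagged GASC-1 (JMJD2C) catalytic fragment, aa 2-372 · Medium – HEPES buffer, pH 7.5, plus ascorbate · Reagent – H3K9me3 peptide with Fe(II)/2OG · Compound – one test concentration per compound · Timing – 30 min reaction, 60 min detection, RT · Technique – TR-FRET with Eu antibody and ULight streptavidin, EDTA stop · Read-out basis – inhibition from TR-FRET ratio decrease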
IDH1 R132H inh: inhibitors of IDH1 R132H reductase, primary screen, biochemical, plate reader, single point; Isocitrate dehydrogenase [NADP] cytoplasmic (Homo sapiens), O75874; diaphorase/resazurin fluorescence, 60 min; inhibition, % at 10 µM; hit rate 0.18% among 70,000; in the data active means inhibition above about 34%
Target sequence (O75874 whole entry R132H): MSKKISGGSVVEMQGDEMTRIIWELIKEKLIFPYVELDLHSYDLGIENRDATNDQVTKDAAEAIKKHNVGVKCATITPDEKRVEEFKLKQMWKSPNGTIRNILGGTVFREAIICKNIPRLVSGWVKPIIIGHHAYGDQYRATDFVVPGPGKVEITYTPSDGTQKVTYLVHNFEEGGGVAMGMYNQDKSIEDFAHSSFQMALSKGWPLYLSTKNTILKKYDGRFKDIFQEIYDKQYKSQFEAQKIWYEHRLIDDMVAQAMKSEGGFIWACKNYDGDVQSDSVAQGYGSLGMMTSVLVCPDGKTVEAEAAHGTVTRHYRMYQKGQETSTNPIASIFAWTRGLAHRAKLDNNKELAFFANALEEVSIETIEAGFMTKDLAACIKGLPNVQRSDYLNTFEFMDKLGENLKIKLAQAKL
T cruzi growth-2: T. cruzi intracellular proliferation inhibitors, confirmation, cell-based, NIH3T3 host, beta-gal parasite, luminescence, cherry-pick; shares compounds with T cruzi growth-1; T. cruzi beta-gal in NIH3T3, GalScreen luminescence, 90 h; AID 651739, 2012; hit rate 72% among 5,600; inhibition, % at 8.35 µM;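 active means mean replicate inhibition above about 95% and at least 55% of replicates individually reaching it, limit read from the data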
T cruzi growth-3: inhibitors of intracellular T. cruzi replication, confirmation, NIH3T3 host cells, beta-gal parasites, cherry-pick, set 2 | hit rate 21% among 5,600 | shares compounds with T cruzi growth-1 | inhibition, % at 2.09 µM | T. cruzi beta-gal in NIH3T3, GalScreen luminescence, 90 h;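 active means mean inhibition above about 95%, with at least 55% of replicates also reaching it, limit read from the data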
3T3 cytotox: cytotoxicity in mouse NIH/3T3 fibroblasts, confirmation, cytotoxicity control for T. cruzi proliferation inhibitor project, cell-based, cherry-pick, single point; shares compounds with T cruzi growth-1; cytotoxicity (signal decrease), % at 8.35 µM; hit rate 14% among 5,600; NIH/3T3 viability, CellTiter-Glo ATP luminescence, 90 h;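 active means mean signal decrease across replicates above about 35% based on untreated-well scatter, with enough replicates individually passing, limit read from the data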
3T3 cytotox 2: NIH/3T3 fibroblast cytotoxicity, confirmation, cytotoxicity control, cell-based, cherry-pick, single point, set 2; shares compounds with T cruzi growth-1; NIH/3T3 viability, CellTiter-Glo ATP luminescence, 90 h; inhibition, % at 24.9 µM; hit rate 56% among 5,600;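 active means mean loss of cell viability signal at or above a set limit, and enough replicates individually reaching it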
A number is an active result; – = inactive; ? = inconclusive; · = not tested or not shown. Compounds with a hit are over-represented: about 5.8% of the library has one in this group of screens.

SMILES	Pf Dd2 growth	T cruzi growth-1	GASC1 inh	IDH1 R132H inh	T cruzi growth-2	T cruzi growth-3	3T3 cytotox	3T3 cytotox 2
C[C@@H]1CN([C@@H](C)CO)C(=O)c2cccc(NC(=O)Nc3ccc(F)cc3)c2O[C@@H]1CN(C)Cc1ccc(Cl)c(Cl)c1	–	–	–	–	·	·	·	·
COc1ccc(C#Cc2cnc3c(c2)C(=O)N([C@H](C)CO)C[C@@H](C)[C@@H](CN(C)C(=O)Nc2cccc(OC)c2)O3)cc1	–	?	–	–	109.8	–	–	–
C[C@H]1CN([C@@H](C)CO)S(=O)(=O)c2ccc(C#Cc3ccc(F)cc3)cc2O[C@@H]1CN(C)C(=O)NC1CCCCC1	–	–	–	–	·	·	·	·
COc1ccc(NC(=O)Nc2cccc3c2O[C@@H](CN(C)S(=O)(=O)c2ccc(C)cc2)[C@@H](C)CN([C@@H](C)CO)C3=O)cc1	–	–	–	·	·	·	·	·
C[C@@H]1CN([C@@H](C)CO)C(=O)c2cc(C#CC(C)(C)O)cnc2O[C@H]1CN(C)C(=O)C1CCCCC1	–	–	–	·	·	·	·	·
C[C@@H]1CCCCO[C@@H](CN(C)C(=O)Nc2cccc3ccccc23)[C@@H](C)CN([C@H](C)CO)C(=O)c2cc(NC(=O)C3CCCCC3)ccc2O1	–	–	–	–	·	·	·	·
COc1ccc(S(=O)(=O)N(C)C[C@H]2Oc3c(NC(=O)CCCCCC(=O)Nc4ccccc4N)cccc3C(=O)N([C@H](C)CO)C[C@@H]2C)cc1	–	·	–	–	·	·	·	·
C[C@H](CO)N1C[C@H](C)[C@H](CN(C)C(=O)c2ccc3c(c2)OCO3)Oc2cc(-c3ccccc3)ccc2S1(=O)=O	–	·	–	–	·	·	·	·
CCN(C[C@H]1[C@H](c2ccccc2)[C@@H](CO)N1C(C)=O)C(=O)c1cccc(F)c1	–	103	–	·	–	–	–	–
O=C(C[C@H]1CC[C@H]2[C@@H](COC[C@H](O)CN2Cc2cc(F)ccc2F)O1)N[C@@H]1CCN(Cc2ccccc2)C1	–	96	–	·	–	–	–	?
O=C(Nc1cccc(F)c1)N1CCCCN2[C@H](CO)[C@H](c3ccc(-c4ccncc4)cc3)[C@H]2C1	–	105	–	·	112	–	–	53
COc1cccc(CN2CCCCN3[C@H](C2)[C@@H](c2ccc(-c4cccnc4)cc2)[C@@H]3CO)c1	–	–	–	·	·	·	·	·
C[C@@H]1CCCCO[C@@H](CN(C)Cc2ccc(Cl)c(Cl)c2)[C@@H](C)CN([C@H](C)CO)C(=O)c2cc(NC(=O)CCC(F)(F)F)ccc2O1	–	?	·	·	108	–	–	–
O=C(C[C@H]1C=C[C@H](NC(=O)CN2CCOCC2)[C@@H](CO)O1)NC1CCCCC1	–	–	–	–	·	·	·	·
O=C(CN1CCOCC1)N1CCCCN2[C@H](CO)[C@H](c3ccc(C#Cc4ccccc4F)cc3)[C@H]2C1	–	118	–	·	–	–	–	95
O=C(O)CCCCCCC(=O)N/N=C/CCC1CCCCC1	·	·	·	–	·	·	·	·
CN1C(=O)c2cc(NC(=O)c3ccc(F)c(F)c3)ccc2OC[C@H]2O[C@H](CC(=O)N[C@H]3CCN(Cc4ccccc4)C3)CC[C@H]21	·	102	–	·	107	–	–	–
COc1ccc2c3c([nH]c2c1)[C@H](CO)N(CC1CC1)CC31CN(C(=O)c2ccc(F)cc2)C1	–	·	–	·	·	·	·	·
CC(C)CC#Cc1ccc([C@@H]2[C@@H](CO)N3CCCCN(C(=O)NC4CCCC4)C[C@@H]23)cc1	–	102	–	·	101	–	–	107
